What was measured:
[1] = molecular target: T1, Serine/threonine-protein kinase B-raf (Homo sapiens, UniProt P15056, V600E); test: Inhibition of B-Raf V600E mutant
How it was run: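 Enzymatic IC50 determined in vitro against purified V600E BRAF.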

[2] = molecular target: T1, Serine/threonine-protein kinase B-raf; test: Inhibition of BRAF V600E mutant-mediated ERK phosphorylation in human WM266.4 cells; assay type: cell-based
How it was run: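 Cellular IC50 for inhibition of phosphoERK formation.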

[3] = Growth inhibition of human WM266.4 cells expressing BRAF V600E mutant after 5 days by SRB assay; assay type: functional; details: WM 266-4, 120 h
How it was run: (§1)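 Antiproliferative SRB assay in WM266.4 (BRAF mutant), WM1361 (NRAS mutant) and D24 (BRAF/NRAS wild-type) melanoma cells, with GI50 derived from the assay.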

[4] = Cmax in BALB/cAnNCrl mouse at 10 mg/kg, po; details: in vivo
[5] = Tmax in BALB/cAnNCrl mouse at 10 mg/kg, po; details: in vivo
[6] = Oral bioavailability in BALB/cAnNCrl mouse at 10 mg/kg; details: in vivo
[7] = Selectivity index, ratio of GI50 for human WM1361 cells to GI50 for human WM266.4 cells; assay type: functional
How it was run: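 GI50 values from the SRB proliferation assay, expressed relative to the GI50 in WM266.4 (BRAF mutant) cells.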

[8] = Growth inhibition of human WM1361 cells expressing NRAS mutant after 5 days by SRB assay; assay type: functional; details: WM1361, 120 h; how it was run: as §1
[9] = Growth inhibition of D24 after 5 days by SRB assay; assay type: functional; how it was run: as §1
[10] = Half life in BALB/cAnNCrl mouse at 10 mg/kg, po; details: in vivo
[11] = Ratio of Cmax in BALB/cAnNCrl mouse to GI50 for human WM266.4 cells
[12] = Selectivity index, ratio of GI50 for human WM1361 cells to GI50 for human WM266.4

T1 sequence (P15056 2-766 V600E limits assumed): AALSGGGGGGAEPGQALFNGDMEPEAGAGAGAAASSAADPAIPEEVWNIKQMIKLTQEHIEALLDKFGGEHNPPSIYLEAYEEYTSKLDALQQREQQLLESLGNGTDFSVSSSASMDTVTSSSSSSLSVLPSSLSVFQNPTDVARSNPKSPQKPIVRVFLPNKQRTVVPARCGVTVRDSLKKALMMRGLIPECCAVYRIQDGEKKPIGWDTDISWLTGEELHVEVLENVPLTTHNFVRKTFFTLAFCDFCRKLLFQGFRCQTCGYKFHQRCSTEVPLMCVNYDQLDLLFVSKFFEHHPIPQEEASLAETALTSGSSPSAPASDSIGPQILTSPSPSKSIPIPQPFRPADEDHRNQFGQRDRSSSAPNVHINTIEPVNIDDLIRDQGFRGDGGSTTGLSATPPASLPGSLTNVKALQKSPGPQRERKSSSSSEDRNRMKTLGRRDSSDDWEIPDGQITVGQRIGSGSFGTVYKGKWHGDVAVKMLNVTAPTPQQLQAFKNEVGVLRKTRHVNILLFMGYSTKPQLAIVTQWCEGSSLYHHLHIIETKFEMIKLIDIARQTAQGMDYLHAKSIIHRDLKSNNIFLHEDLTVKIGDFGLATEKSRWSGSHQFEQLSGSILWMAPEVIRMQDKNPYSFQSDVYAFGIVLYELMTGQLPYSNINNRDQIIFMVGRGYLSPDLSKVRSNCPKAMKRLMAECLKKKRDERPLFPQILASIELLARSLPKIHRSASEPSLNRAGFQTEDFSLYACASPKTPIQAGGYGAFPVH

Row | IC50 [1] | IC50 [2] | Cmax [4] | Tmax [5] | bioavailability [6] | half-life [10] | SMILES | GI50 [3] | RatioGI50 [7] | GI50 [8] | GI50 [9] | Ratio [11] | RatioGI50 [12]
1 | 4 nM | 62 nM | 0.316 µM | 3 h | 4% | – | Cc1nc2c(Oc3ccc(NC(=O)Nc4cc(C(F)(F)F)ccc4F)c4ccccc34)ccnc2[nH]c1=O | 36 nM | – | – | – | – | –
2 | 87 nM | 274 nM | 27 µM | 0.5 h | 27% | 4 h | Cc1ccc(-n2nc(C(C)(C)C)cc2NC(=O)Nc2cccc(Oc3ccnc4[nH]c(=O)cnc34)c2)cc1 | 190 nM | 60 | 12000 nM | 26000 nM | 142 | 130
3 | 19 nM | 5 nM | 101 µM | 3 h | 71% | 7.9 h | CSc1cc(Oc2ccnc3[nH]c(=O)cnc23)ccc1NC(=O)Nc1cc(C(C)(C)C)nn1-c1ccc(C)cc1 | 1 nM | – | – | – | 101200 | –
4 | 58 nM | 280 nM | 29.5 µM | 0.5 h | 6% | 1.4 h | CC(C)(C)c1cc(NC(=O)Nc2cccc(Oc3ccnc4[nH]c(=O)cnc34)c2)n(-c2ccccc2)n1 | 170 nM | – | – | – | 170 | –
5 | 90 nM | 75 nM | 5.54 µM | 3 h | 1% | 5.4 h | Cc1ccc(-n2nc(C(C)(C)C)cc2NC(=O)Nc2ccc(Oc3ccnc4[nH]c(=O)c(=O)[nH]c34)cc2F)cc1 | 79 nM | – | – | – | 70 | –
6 | 77 nM | 8 nM | 14.2 µM | 0.25 h | 7% | 1.7 h | CC(C)(C)c1cc(NC(=O)Nc2ccc(Oc3ccnc4[nH]c(=O)cnc34)c3ccccc23)n(-c2ccccc2)n1 | 105 nM | – | – | – | 130 | –
7 | – | 24 nM | 33.6 µM | 3 h | 24% | 5.9 h | Cc1ccc(-n2nc(C(C)(C)C)cc2NC(=O)Nc2ccc(Oc3ccnc4[nH]c(=O)cnc34)cc2F)cc1 | 15 nM | – | – | – | 2240 | –
8 | 80 nM | 10 nM | – | – | – | – | Cc1ccc(-n2nc(C(C)(C)C)cc2NC(=O)Nc2ccc(Oc3ccnc4[nH]c(=O)cnc34)c3ccccc23)cc1 | 80 nM | – | – | – | – | –
9 | 310 nM | 55 nM | 11.7 µM | 3 h | 13% | 3.3 h | Cc1ccc(-n2nc(C(C)(C)C)cc2NC(=O)Nc2ccc(Oc3ccnc4[nH]c(S)nc34)cc2F)cc1 | 154 nM | – | – | – | 76 | –
10 | 85 nM | 7 nM | – | – | – | – | CC(C)(C)c1cc(NC(=O)Nc2ccc(Oc3ccnc4[nH]c(=O)c(N)nc34)c3ccccc23)n(-c2ccccc2)n1 | 9 nM | – | – | – | – | –
11 | 5 nM | 600 nM | – | – | – | – | O=C(Nc1ccc(Oc2ccnc3[nH]c(=O)c(=O)[nH]c23)cc1F)Nc1cc(C(F)(F)F)ccc1F | 1450 nM | – | – | – | – | –
12 | – | 96 nM | 31.9 µM | 0.5 h | 17% | 6.3 h | Cc1ccc(-n2nc(C(C)(C)C)cc2NC(=O)Nc2ccc(Oc3ccnc4[nH]c(=O)cnc34)cc2)cc1 | 62 nM | – | – | – | 510 | –
13 | 190 nM | 273 nM | – | – | – | – | CC(C)(C)c1cc(NC(=O)Nc2ccc(Oc3ccnc4[nH]c(=O)c(=O)[nH]c34)cc2F)n(-c2ccccc2)n1 | 299 nM | – | – | – | – | –
14 | 43 nM | 229 nM | – | – | – | – | Nc1nc2nccc(Oc3ccc(NC(=O)Nc4cc(C(F)(F)F)ccc4F)c4ccccc34)c2[nH]c1=O | 204 nM | – | – | – | – | –
15 | 1080 nM | 8500 nM | – | – | – | – | O=C(Nc1cc(C(F)(F)F)ccc1F)Nc1ccc(Oc2ccnc3nc(C(F)(F)F)c(=O)[nH]c23)c2ccccc12 | 10000 nM | – | – | – | – | –
16 | > 10000 nM | 1700 nM | – | – | – | – | CN(C)c1cnc2c(Oc3ccc(NC(=O)Nc4cc(C(C)(C)C)nn4-c4ccccc4)c(F)c3)ccnc2n1 | 1100 nM | – | – | – | – | –
17 | 105 nM | > 100000 nM | – | – | – | – | O=C(Nc1cccc(Oc2ccnc3ncc(=O)[nH]c23)c1)Nc1cc(C(F)(F)F)ccc1F | 6100 nM | – | – | – | – | –
18 | 30 nM | 1550 nM | – | – | – | – | Nc1nc2c(Oc3ccc(NC(=O)Nc4cc(C(F)(F)F)ccc4F)c(F)c3)ccnc2[nH]c1=O | 1550 nM | – | – | – | – | –
19 | 67 nM | 8 nM | – | – | – | – | Cc1nc2c(Oc3ccc(NC(=O)Nc4cc(C(C)(C)C)nn4-c4ccccc4)c4ccccc34)ccnc2[nH]c1=O | 57 nM | – | – | – | – | –
20 | 84 nM | 2070 nM | – | – | – | – | O=C(Nc1cc(C(F)(F)F)ccc1F)Nc1ccc(Oc2ccnc3ncc(=O)[nH]c23)c2ccccc12 | 486 nM | – | – | – | – | –
21 | 8200 nM | 750 nM | – | – | – | – | CC(C)(C)c1cc(NC(=O)Nc2ccc(Oc3ccnc4nc(N5CCOCC5)cnc34)cc2F)n(-c2ccccc2)n1 | 428 nM | – | – | – | – | –
22 | 3000 nM | 141 nM | – | – | – | – | Cc1nc2nccc(Oc3ccc(NC(=O)Nc4cc(C(C)(C)C)nn4-c4ccccc4)c4ccccc34)c2[nH]c1=O | 95 nM | – | – | – | – | –
23 | 2 nM | 97 nM | – | – | – | – | CSc1cc(Oc2ccnc3[nH]c(=O)c(C)nc23)ccc1NC(=O)Nc1cc(C(F)(F)F)ccc1F | 225 nM | – | – | – | – | –
24 | 258 nM | 20000 nM | – | – | – | – | Cc1nc2nccc(Oc3ccc(NC(=O)Nc4cc(C(F)(F)F)ccc4F)c(F)c3)c2[nH]c1=O | 2700 nM | – | – | – | – | –
25 | 71 nM | 3990 nM | – | – | – | – | CSc1cc(Oc2ccnc3ncc(=O)[nH]c23)ccc1NC(=O)Nc1ccc(Cl)c(C(F)(F)F)c1 | 4300 nM | – | – | – | – | –
26 | 580 nM | 780 nM | – | – | – | – | Cc1ccc(-n2nc(C(C)(C)C)cc2NC(=O)Nc2cccc(Oc3ccnc4ncc(=O)[nH]c34)c2)cc1 | 345 nM | – | – | – | – | –

— ChEMBL document CHEMBL1212820, “Novel hinge binder improves activity and pharmacokinetic properties of BRAF inhibitors” (J Med Chem, 2010)
